Experimental data as given in ChEMBL document CHEMBL1152615, “Cytosporones, coumarins, and an alkaloid from the endophytic fungus Pestalotiopsis sp. isolated from the Chinese mangrove plant Rhizophoramucronata” (Bioorg Med Chem, 2009).
Activity calls are given as the source filed them.

Experiments:
Assay type in all cases: functional, cell-based
L5178Y = experiment: Cytotoxicity against mouse L5178Y cells
Outline: (§1)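 MTT assay. Cells kept in RPMI-1640 with Na-carbonate (pH 7.2) plus 10% FCS, at 37 °C under humidified 5% CO2/95% air. Seeded at 1500 cells/mL and exposed for 72 h to compounds in DMSO at several concentrations, with an initial test concentration of 10 µg/mL. MTT added for 3 h, then DMSO for 1 h to lyse cells; absorbance read at 595 nm. Negative control was medium with 0.1% EGMME/DMSO.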

HeLa = experiment: Cytotoxicity against human HeLa cells; outline: as §1
PC-12 = experiment: Cytotoxicity against rat PC12 cells; outline: as §1

Measured: Activity

CC(O)CCCCCC1OC(=O)Cc2cc(O)cc(O)c21 (centres undefined)
inactive: L5178Y | HeLa | PC-12

COc1cc(OC)c2oc(=O)c(CC(C)O)cc2c1 (centres undefined)
inactive: L5178Y | HeLa | PC-12

COc1cc(OC)c2oc(=O)c(C(O)C(C)O)cc2c1 (centres undefined)
inactive: L5178Y | HeLa | PC-12

COc1cc(OC)c2oc(=O)c(CO)cc2c1
inactive: L5178Y | HeLa | PC-12

COC(=O)Cc1cc(O)cc(O)c1C(=O)CCCCCC(C)O (centres undefined)
inactive: L5178Y | HeLa | PC-12

CC(=O)OCCCCCCCC1OC(=O)Cc2cc(O)cc(O)c21 (centres undefined)
inactive: L5178Y | HeLa | PC-12

CCCCCCCC(=O)c1c(O)cc(O)cc1CC(=O)OC
inactive: L5178Y | HeLa | PC-12

CCOC(=O)Cc1cc(O)cc(O)c1C(=O)CCCCCC(C)O (centres undefined)
inactive: L5178Y | HeLa | PC-12

CCCCCCCC1OC(=O)Cc2cc(O)cc(O)c21 (centres undefined)
inactive: L5178Y | HeLa | PC-12

COc1cc(OC)c2oc(=O)c(CC(O)CO)cc2c1 (centres undefined)
inactive: L5178Y | HeLa | PC-12

CC(=O)OC(C)CCCCCC1OC(=O)Cc2cc(O)cc(O)c21 (centres undefined)
inactive: L5178Y | HeLa | PC-12

COc1cc(O)cc2cc(CO)c(=O)oc12
inactive: L5178Y | HeLa | PC-12

COc1cc(O)c2oc(=O)c(CC(O)CO)cc2c1 (centres undefined)
inactive: L5178Y | HeLa | PC-12
